The record followed here is ChEMBL document CHEMBL3425497, “Discovery of (R)-1-(3-((2-chloro-4-(((2-hydroxy-2-(8-hydroxy-2-oxo-1,2-dihydroquinolin-5-yl)ethyl)amino)methyl)-5-methoxyphenyl)amino)-3-oxopropyl)piperidin-4-yl [1,1'-biphenyl]-2-ylcarbamate (TD-5959, GSK961081, batefenterol): first-in-class dual pharmacology multivalent muscarinic antagonist and …” (J Med Chem, 2015).

Active and inactive are the calls of the source. The calls are words filed in the database; no cut-off is given here.

Usually Ki stands for the dissociation constant of the complex between target and ligand, obtained from inhibition or displacement. The EC50 is the midpoint of the concentration-response curve.

The target in experiment [1] is Muscarinic acetylcholine receptor M3 (Homo sapiens, UniProt P20309). The experiment can be described thus: Displacement of [3H]NMS from human muscarinic M3 receptor expressing CHO-K1 cells incubated for 60 mins or 6 hrs by liquid scintillation counting. Type of experiment: cell-based. A general note: In a radioligand displacement assay an active substance lowers the binding of a labelled ligand.
Muscarinic acetylcholine receptor M3, sequence (P20309 whole entry): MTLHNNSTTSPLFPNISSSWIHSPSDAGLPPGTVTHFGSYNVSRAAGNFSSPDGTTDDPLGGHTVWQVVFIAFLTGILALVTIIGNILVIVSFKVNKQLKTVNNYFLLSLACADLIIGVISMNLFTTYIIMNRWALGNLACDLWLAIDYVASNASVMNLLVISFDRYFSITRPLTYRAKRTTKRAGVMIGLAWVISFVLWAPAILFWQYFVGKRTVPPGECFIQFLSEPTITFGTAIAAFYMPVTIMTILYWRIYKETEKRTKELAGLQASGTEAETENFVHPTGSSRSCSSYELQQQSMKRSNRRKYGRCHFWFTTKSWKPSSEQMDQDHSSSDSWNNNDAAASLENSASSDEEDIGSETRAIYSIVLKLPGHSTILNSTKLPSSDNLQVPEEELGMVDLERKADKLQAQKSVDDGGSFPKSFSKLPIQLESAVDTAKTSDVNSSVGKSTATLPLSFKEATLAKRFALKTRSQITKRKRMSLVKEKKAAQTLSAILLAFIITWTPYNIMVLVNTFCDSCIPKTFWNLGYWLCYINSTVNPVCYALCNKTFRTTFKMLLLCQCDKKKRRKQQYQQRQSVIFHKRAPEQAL

Experiment [2] has as its target Beta-2 adrenergic receptor (Homo sapiens, UniProt P07550). The experiment can be described thus: Agonist activity at human beta2 adrenergic receptor expressed in HEK293 cells assessed as cAMP accumulation using [125I]cAMP by scintillation counting. Type of experiment: functional, cell-based.
Experiment [3] concerns Cavia porcellus. The experiment can be described thus: Bronchoprotection in male Duncan Hartley guinea pig bronchoconstriction einthoven model assessed as inhibition of methacholine-induced bronchoconstriction at 100 microg/ml, inhalation after 24 hrs by in vivo muscarinic acetylcholine receptor antagonist activity assay. Type of experiment: functional. Also on record: scale not given: the % may be the effect or the level left. Summed up: (§1)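 Einthoven bronchoprotection in guinea pigs, read as % bronchoprotection 24 h after inhaled dosing. The TFA salt was used in the initial experiments. For one compound, the edisylate salt was compared with the TFA form. Group sizes were n = 3–8.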

In experiment [4] the test system is Cavia porcellus. The experiment can be described thus: Bronchoprotection in male Duncan Hartley guinea pig bronchoconstriction einthoven model assessed as inhibition of methacholine-induced bronchoconstriction at 100 microg/ml, inhalation after 24 hrs by in vivo beta2 adrenergic receptor agonist activity assay. Type of experiment: functional. More on the design: scale not given: the % may be the effect or the level left. Summed up: as §1

Experiment [5] concerns Cavia porcellus. The experiment can be described thus: Bronchoprotection in male Duncan Hartley guinea pig bronchoconstriction einthoven model assessed as inhibition of methacholine-induced bronchoconstriction at 100 microg/ml, inhalation after 24 hrs by in vivo muscarinic antagonist and beta2 agonist activity assay. Also on record: scale not given: the % may be the effect or the level left. Type of experiment: functional. Put shortly: as §1

Experiment [6] concerns Cavia porcellus. The experiment can be described thus: Bronchoprotection in male Duncan Hartley guinea pig bronchoconstriction einthoven model assessed as inhibition of methacholine-induced bronchoconstriction at 100 microg/ml, inhalation after 1.5 hrs by in vivo muscarinic acetylcholine receptor antagonist activity assay. Type of experiment: functional. Also on record: scale not given: the % may be the effect or the level left.

Experiment [7] has as its system Cavia porcellus. The experiment can be described thus: Bronchoprotection in male Duncan Hartley guinea pig bronchoconstriction einthoven model assessed as inhibition of methacholine-induced bronchoconstriction at 100 microg/ml, inhalation after 1.5 hrs by in vivo beta2 adrenergic receptor agonist activity assay. Type of experiment: functional. More on the design: scale not given: the % may be the effect or the level left.

Experiment [8] has as its system Cavia porcellus. The experiment can be described thus: Bronchoprotection in male Duncan Hartley guinea pig bronchoconstriction einthoven model assessed as inhibition of methacholine-induced bronchoconstriction at 100 microg/ml, inhalation after 1.5 hrs by in vivo muscarinic antagonist and beta2 agonist activity assay. Type of experiment: functional. More on the design: scale not given: the % may be the effect or the level left.

The species entered for experiment [9] is Cavia porcellus. The experiment can be described thus: Antisialagogue activity in guinea pig assessed as inhibition of pilocarpine-induced sialagogue response at 100 ug/ml, inhalation after 1.5 hrs. Type of experiment: functional. Summed up: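 Guinea pigs were pretreated with test compound by inhalation. At 1.5 h post-dose they were challenged with pilocarpine. The sialagogue (salivation) response was recorded as % inhibition.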

Beta-2 adrenergic receptor, sequence (P07550 whole entry): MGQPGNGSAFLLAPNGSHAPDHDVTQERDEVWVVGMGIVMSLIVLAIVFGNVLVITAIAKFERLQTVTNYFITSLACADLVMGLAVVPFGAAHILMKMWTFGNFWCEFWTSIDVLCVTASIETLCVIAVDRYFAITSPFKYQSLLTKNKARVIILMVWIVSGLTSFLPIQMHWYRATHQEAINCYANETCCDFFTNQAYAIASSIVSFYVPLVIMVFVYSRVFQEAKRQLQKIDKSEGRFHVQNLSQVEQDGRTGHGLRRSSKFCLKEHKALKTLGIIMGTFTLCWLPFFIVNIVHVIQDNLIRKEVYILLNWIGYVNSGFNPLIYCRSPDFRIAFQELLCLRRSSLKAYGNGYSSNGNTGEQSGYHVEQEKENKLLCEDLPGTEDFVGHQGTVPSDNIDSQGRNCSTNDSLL

As for `O=C(CCN1CCC(OC(=O)Nc2ccccc2-c2ccccc2)CC1)Nc1cccc(CCNC[C@H](O)c2ccc(O)c3[nH]c(=O)ccc23)c1`, in experiment [1], the affinity corresponds to a Ki of 1 nM. Besides, the EC50 in experiment [2] was 0.1 nM. For the same compound, the Activity with Cavia porcellus [3] amounted to 51%; with Cavia porcellus [4], 46%; with Cavia porcellus [5] it was 72%; in the experiment with Cavia porcellus [6], 77%; with Cavia porcellus [7], 80%; with Cavia porcellus [8], 93%. The “inhibition (INH)” value in the experiment listed under Cavia porcellus [9] stood at 23%.

`COc1c(CNC[C@H](O)c2ccc(O)c3[nH]c(=O)ccc23)ccc(NC(=O)CCN2CCC(OC(=O)Nc3ccccc3-c3ccccc3)CC2)c1C` had a Ki in experiment [1] of 0.501 nM. Besides, in experiment [2], the EC50 was 0.251 nM.

Compound `COc1cc(N(C)C(=O)CCN2CCC(OC(=O)Nc3ccccc3-c3ccccc3)CC2)ccc1CNC[C@H](O)c1ccc(O)c2[nH]c(=O)ccc12` gave a Ki in experiment [1] of 0.631 nM. Further, the EC50 in experiment [2] was 50.1 nM.

In experiment [1], `COc1c(CNC[C@H](O)c2ccc(O)c3[nH]c(=O)ccc23)ccc(NC(=O)CCN2CCC(OC(=O)Nc3ccccc3-c3ccccc3)CC2)c1Cl` had a Ki of 0.631 nM. Besides, the EC50 in [2] was 0.398 nM.

In turn, `CN(CCN1CCC(OC(=O)Nc2ccccc2-c2ccccc2)CC1)C(=O)c1ccc(CNC[C@H](O)c2ccc(O)c3[nH]c(=O)ccc23)cc1` showed a Ki in experiment [1] of 0.794 nM. Further, the EC50 in experiment [2] is 0.251 nM.

For `COc1cc(CNC[C@H](O)c2ccc(O)c3[nH]c(=O)ccc23)ccc1NC(=O)CCN1CCC(OC(=O)Nc2ccccc2-c2ccccc2)CC1`, the affinity in experiment [1] corresponds to a Ki of 1.58 nM. In addition, the EC50 in experiment [2] was 0.501 nM. Also, the Activity in the experiment with Cavia porcellus [3] was found to be 22%; in the experiment on Cavia porcellus [4] it was 33%.

`COc1cc(NC(=O)CCN2CCC(OC(=O)Nc3ccccc3-c3ccccc3)CC2)c(C)cc1CNC[C@H](O)c1ccc(O)c2[nH]c(=O)ccc12` had a Ki in experiment [1] of 0.316 nM. Further, the EC50 in [2] was 0.316 nM.

On to `Cc1cc(CNC[C@H](O)c2ccc(O)c3[nH]c(=O)ccc23)ccc1NC(=O)CCN1CCC(OC(=O)Nc2ccccc2-c2ccccc2)CC1`, for which, in experiment [1], the Ki is 0.0501 nM. Also, the EC50 in experiment [2] is 0.2 nM. The figures for the Activity with Cavia porcellus [3], in the experiment on Cavia porcellus [4] and in the experiment with Cavia porcellus [5] were 92%, 20% and 96%, respectively.

`O=C(Nc1ccccc1-c1ccccc1)OC1CCN(CCNC(=O)c2ccc(CNC[C@H](O)c3ccc(O)c4[nH]c(=O)ccc34)cc2)CC1` showed a Ki in [1] of 0.631 nM. In addition, the EC50 in experiment [2] is 0.501 nM. Moreover, the Activity with Cavia porcellus [3] worked out at 74%; in the experiment on Cavia porcellus [4], 20%.

Turning to `NC(=O)C(c1ccccc1)(c1ccccc1)[C@@H]1CCN(CCc2ccc3c(c2)CCO3)C1` [DARIFENACIN], the values for the Activity in the experiment with Cavia porcellus [3], in the experiment with Cavia porcellus [4] and in the experiment on Cavia porcellus [7] were 72%, 43% and 74%, respectively. Further, the outcome in the experiment with Cavia porcellus [5], in the experiment on Cavia porcellus [6] and with Cavia porcellus [8] was inactive.

In the case of `O=C(CCN1CCC(OC(=O)Nc2ccccc2-c2ccccc2)CC1)Nc1ccc(CNC[C@H](O)c2ccc(O)c3[nH]c(=O)ccc23)cc1Cl`, in experiment [1], the Ki was 0.2 nM. Further, the EC50 in [2] is 0.251 nM. Besides, the Activity in the experiment on Cavia porcellus [4] turned out to be 25%.

`Cc1cc(CNC[C@H](O)c2ccc(O)c3[nH]c(=O)ccc23)ccc1N(C)C(=O)CCN1CCC(OC(=O)Nc2ccccc2-c2ccccc2)CC1` showed a Ki in experiment [1] of 0.2 nM. Moreover, in experiment [2], the EC50 was 3.98 nM.

The compound `O=C(CCN1CCC(OC(=O)Nc2ccccc2-c2ccccc2)CC1)NCCCCCNC[C@H](O)c1ccc(O)c2[nH]c(=O)ccc12` showed a Ki in experiment [1] of 0.1 nM. For the same compound, the EC50 in [2] was 0.126 nM.

As for `COc1ccc(NC(=O)CCN2CCC(OC(=O)Nc3ccccc3-c3ccccc3)CC2)cc1CCNC[C@H](O)c1ccc(O)c2[nH]c(=O)ccc12`, affinity in experiment [1] was put at a Ki of 2 nM. Moreover, the EC50 in experiment [2] was 0.794 nM.

Take `O=C(CCN1CCC(OC(=O)Nc2ccccc2-c2ccccc2)CC1)Nc1ccc(CNC[C@H](O)c2ccc(O)c3[nH]c(=O)ccc23)c(Cl)c1`: the affinity in experiment [1], expressed as Ki, was 0.2 nM. In experiment [2], the EC50 was 0.501 nM.

Turning to `O=C(Nc1ccccc1-c1ccccc1)OC1CCN(CCCCCCCCCNC[C@H](O)c2ccc(O)c3[nH]c(=O)ccc23)CC1`, the Activity with Cavia porcellus [3] amounted to 72%; with Cavia porcellus [4], 10%; in the experiment on Cavia porcellus [6] it was 94%; in the experiment with Cavia porcellus [7], 63%.

`O=C(CCN1CCC(OC(=O)Nc2ccccc2-c2ccccc2)CC1)Nc1ccc(CNC[C@H](O)c2ccc(O)c3[nH]c(=O)ccc23)cc1` showed a Ki in experiment [1] of 0.0794 nM. In addition, the EC50 in experiment [2] is 0.251 nM. Besides, the figures for the Activity in the experiment with Cavia porcellus [3], in the experiment with Cavia porcellus [4] and in the experiment with Cavia porcellus [7] were 98%, -2% and 47%, respectively. For the same compound, the “inhibition (INH)” value in the experiment listed under Cavia porcellus [9] came to 82%.

As to `COc1cc(N(C)C(=O)CCN2CCC(OC(=O)Nc3ccccc3-c3ccccc3)CC2)c(Cl)cc1CNC[C@H](O)c1ccc(O)c2[nH]c(=O)ccc12`, in [1], affinity was put at a Ki of 0.316 nM. In addition, the EC50 in experiment [2] was 0.794 nM.

With `COc1cc(C(=O)NCCN2CCC(OC(=O)Nc3ccccc3-c3ccccc3)CC2)ccc1CNC[C@H](O)c1ccc(O)c2[nH]c(=O)ccc12`, the Ki in [1] is 6.31 nM. Besides, the EC50 in experiment [2] is 1.58 nM.

On to `Cc1cc(NC(=O)CCN2CCC(OC(=O)Nc3ccccc3-c3ccccc3)CC2)ccc1CNC[C@H](O)c1ccc(O)c2[nH]c(=O)ccc12`, for which the Ki in experiment [1] was 1.26 nM. Moreover, in experiment [2], the EC50 was 0.2 nM.

In turn, `O=C(CCN1CCC(OC(=O)Nc2ccccc2-c2ccccc2)CC1)N[C@H]1CC[C@H](CNC[C@H](O)c2ccc(O)c3[nH]c(=O)ccc23)CC1` gave a Ki in experiment [1] of 0.316 nM. Also, in [2], the EC50 is 0.158 nM.

In [1], `COc1ccc(CCNC[C@H](O)c2ccc(O)c3[nH]c(=O)ccc23)cc1NC(=O)CCN1CCC(OC(=O)Nc2ccccc2-c2ccccc2)CC1` showed a Ki of 7.94 nM. In addition, the EC50 in experiment [2] is 1.26 nM.

In [1], `Cc1cc(C(=O)NCCN2CCC(OC(=O)Nc3ccccc3-c3ccccc3)CC2)c(C)cc1CNC[C@H](O)c1ccc(O)c2[nH]c(=O)ccc12` had a Ki of 3.16 nM. Also, the EC50 in [2] is 0.158 nM.

For `COc1cc(NC(=O)CCN2CCC(OC(=O)Nc3ccccc3-c3ccccc3)CC2)ccc1CNC[C@H](O)c1ccc(O)c2[nH]c(=O)ccc12`, in [1], the Ki is 0.158 nM. For the same compound, the EC50 in experiment [2] was 0.251 nM. For the same compound, the Activity with Cavia porcellus [3] came out at 81%; in the experiment on Cavia porcellus [4] it was 72%; in the experiment on Cavia porcellus [6] it was 94%; with Cavia porcellus [7], 70%. Also, in the experiment listed under Cavia porcellus [9], the “inhibition (INH)” value was -3%.
